Series [1] is described as follows: Kinetic hydrolysis catalyzed by pig liver esterase at pH 7.4 and 37 degree C. Format: ADME, Sus scrofa. The essentials:
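Substrate at 2.2 × 10⁻³ M in 0.02 M Na₂HPO₄, pH 7.4, with pig liver esterase (200 units per 1 mL), stirred at 37 °C. Aliquots were taken at set times and analysed by reverse-phase C18 HPLC (water–CH₃CN gradient) to follow loss of substrate and give the half-life.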

Series [2] can be described thus: Kinetic hydrolysis catalyzed by pig liver esterase at pH 9.8. Format: ADME, Sus scrofa.
Series [3] is described as follows: Kinetic hydrolysis catalyzed by pig liver esterase at pH 1.2. Format: ADME, Sus scrofa.
Series [4] has as its system ATH-8 cell line. Briefly: Compound was evaluated for the inhibition of replication and cytopathic effect of HIV-1 in ATH8 cells. Format: functional, cell-based, Homo sapiens. The essentials: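 ATH8 (CD4+) cells, 2 × 10⁵, were exposed to HIV-1 LAI (500 TCID50) for 45 min and then cultured with compound. Total viable cells were counted on day 7. Percent protection was calculated as viable cells (infected plus drug minus infected alone) divided by (uninfected minus infected alone) × 100. Cytotoxicity was 100 × (1 − viable cells with drug / viable cells alone).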

A further series deals with L1210 (Mus musculus). Briefly: Compound was evaluated for the inhibitory activity in a clonogenic assay with murine leukemia L1210 cells.
The next series relates to L1210. Briefly: Compound was evaluated for the clonogenic assay with murine leukemia L1210 cells. Format: functional. The settings on record: Mus musculus, read-out: ID50 (the source's name).
The test system of series [5] is ATH-8 cell line. Briefly: Compound was evaluated for the cytotoxicity in ATH8 cells. As to conditions: Homo sapiens.

For `COC(=O)C(C)NP(=O)(OCC=C=Cn1cnc2c(N)ncnc21)Oc1ccccc1` (stereo in doubt; 2a), the values for the half-life in series [1], in series [2] and in series [3] were 8.5 h, 2.52 h and 24.4 h, respectively. In the series with ATH-8 cell line [4] (ath-8), this compound had an EC50 of 880 nM. The ID50 in the series on L1210 (Mus musculus) is > 300000 nM.

For the compound `COC(=O)C(C)NP(=O)(OCC=C=Cn1cnc2c(N)ncnc21)Oc1ccccc1` (stereo in doubt; 4a), the midpoint of the response in the series with ATH-8 cell line [4] (ath-8), the EC50, lay at 210 nM.

The compound `Nc1ncnc2c1ncn2C=C=CCO` registered an EC50 with ATH-8 cell line [4] (Homo sapiens, ATH-8) of 14000 nM. Also, the values for the IC50 in the series with L1210 and with ATH-8 cell line [5] were 150000 nM and 3000 nM, respectively.

(Values after ChEMBL document CHEMBL1129608, “Phosphodiester amidates of allenic nucleoside analogues: anti-HIV activity and possible mechanism of action” (J Med Chem, 1996).)
